# Screening data: PubChem BioAssay, several laboratories
# Runt-SMMHC FRET: inhibitors of RUNX1 Runt–CBFb-SMMHC binding, primary screen, biochemical, FRET, Cerulean-Runt, Venus-CBFb-SMMHC, uHTS; Cerulean-Runt/Venus-CBFb-SMMHC FRET ratio 530/480, 1 h; 220,000 compounds, 0.74% hits; Runt-related transcription factor 1 (Homo sapiens) + Core-binding factor subunit beta …; inhibition, % at 20 µM; AID 1434, 2008;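 active = mean inhibition across duplicate retests at 20 µM reaching about 50%, limit read from the data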;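 also: inhibitors lower the FRET ratio by blocking Runt binding to CBFb-SMMHC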
# Target sequence (Q01196 whole entry, looked up): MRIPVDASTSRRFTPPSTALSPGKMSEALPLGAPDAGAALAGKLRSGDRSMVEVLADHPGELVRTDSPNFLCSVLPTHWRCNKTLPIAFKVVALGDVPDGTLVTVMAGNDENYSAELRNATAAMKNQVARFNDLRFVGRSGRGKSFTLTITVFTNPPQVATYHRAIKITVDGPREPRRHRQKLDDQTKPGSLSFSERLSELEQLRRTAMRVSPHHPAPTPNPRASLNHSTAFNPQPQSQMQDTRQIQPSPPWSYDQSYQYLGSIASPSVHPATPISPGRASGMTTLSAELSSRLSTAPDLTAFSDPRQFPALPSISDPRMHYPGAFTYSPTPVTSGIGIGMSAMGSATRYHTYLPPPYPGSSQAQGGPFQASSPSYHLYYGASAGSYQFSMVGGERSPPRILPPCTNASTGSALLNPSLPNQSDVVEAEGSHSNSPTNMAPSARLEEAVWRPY
# Target sequence (Q13951 whole entry, looked up): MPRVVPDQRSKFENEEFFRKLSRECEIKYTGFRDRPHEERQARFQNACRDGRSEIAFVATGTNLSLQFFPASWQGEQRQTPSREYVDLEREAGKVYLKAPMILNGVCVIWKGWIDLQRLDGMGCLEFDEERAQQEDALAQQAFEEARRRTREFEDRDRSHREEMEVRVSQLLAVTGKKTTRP
# Vif inh: HIV Vif self-association inhibitors, primary screen, imaging, HEK293T, single point | 340,000 compounds, 0.35% hits | AID 602346, 2012 | inhibition, % at 7.49 µM | HEK293T cells, Vif self-association by quenched fluorescence, 24 h; in the data active = inhibition above about 50%, passing the limit was not always enough; inconclusive = no clear call, values can overlap the other calls; inactive = below about 31%
# Runt-CBFb FRET: inhibitors of RUNX1 Runt–CBFb binding, primary screen, biochemical, FRET, Cerulean-Runt, Venus-CBFb, uHTS; Cerulean-Runt/Venus-CBFb FRET ratio 530/480, 1 h; Runt-related transcription factor 1 (Homo sapiens) + Core-binding factor subunit beta …; 220,000 compounds, 0.46% hits; inhibition, % at 20 µM;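 active = inhibition over about 50% at 20 µM in the single-dose screen, limit read from the data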
#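 Schedule: protein complex preformed 1 h, compound exposure 1 h, room temperature, dark; test system: Cerulean-labeled Runt domain protein; amount: 100 nM per protein; buffer or medium: Tris 50 mM pH 7.5, KCl, K2SO4, 0.01% BSA; read-out: loss of energy transfer signal; detection: FRET fluorescence; controls: 5 µM unlabeled CBFb as full-inhibition high control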
# RanGTP-Imp inh: inhibitors of RanGTP-importin-beta interaction, primary screen, biochemical, FRET, CFP-Ran, YFP-importin-beta, homogeneous; Ran GTPase (GTP-bound) - importin-beta complex; cell-free CFP-Ran/YFP-importin-beta FRET ratio; inhibition, % (test concentration not listed); 300,000 compounds, 1.1% hits;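 active = more than half of the replicate wells show a fall in the fluorescence ratio signal beyond about 16%, limit read from the data, passing the limit was not always enough; inconclusive = exactly half of the replicate wells pass the set limit; inactive = fewer than half of replicates pass the limit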
# Rce1 inh: yeast Rce1p protease inhibitors, primary screen, biochemical, fluorescence, cell-free homogeneous. CAAX prenyl protease 2 (Saccharomyces cerevisiae (strain ATCC 204508 / S288c)), Q03530. 290,000 compounds, 0.27% hits. calls only. yeast membranes, quenched prenylated peptide cleavage fluorescence;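 active = fall in fluorescence gain of 50% or more versus controls, with final raw signal at or below 3038400; inconclusive = same 50% fall but final raw signal above 3038400; inactive = fall in fluorescence gain under 50%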
# Runt-CBFb TRFRET: inhibitors of RUNX1 Runt–CBFb binding, biochemical, TR-FRET; inhibition, % at 20 µM; TR-FRET RUNX1 Runt domain-CBFb binding; 480 compounds, 20% hits; shares compounds with Runt-CBFb FRET; in the data active = inhibition above about 40%
# YIC counter: YIC intramolecular FRET probe signal interference, dose response, counter-screen for RanGTP-importin-beta inhibitor project, biochemical, fluorescence FRET. Purified YIC probe, intramolecular FRET ratio YFP/CFP. 1,000 compounds, 40% hits. shares compounds with RanGTP-Imp inh. IC50, µM;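 active = fitted half-maximal inhibitory concentration no more than tenfold above the top dose tested; inconclusive = flat fit with 30 to 70% activity, or poor fit; inactive = half-maximal concentration beyond tenfold above the top dose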
# Hits are given with their value; . = inactive; ? = inconclusive; / = no result given; + = active, no number. Sampled rows, rich in hits. Any-hit rate of the full collection: about 1.7%.
SMILES,Runt-SMMHC FRET,Vif inh,Runt-CBFb FRET,RanGTP-Imp inh,Rce1 inh,others
Oc1cc2c(cc1O)[C@H]1c3ccccc3CN[C@@H]1CC2,55.5,/,.,.,.,
C=CCn1c(O)c(C(C)=Nc2ccc(N(CC)CC)cc2)c(=O)[nH]c1=O,.,?,.,.,.,
Cc1cc(OCC(=O)N2CCC(C(=O)O)CC2)c2c3c(c(=O)oc2c1)CCC3,/,.,/,.,/,
O=C(Nc1cccc(OC(=O)N2CCCCC2)c1)N1CCCCC1,.,/,.,21.1,.,YIC counter=.
CC(=O)c1c(O)n(-c2cccc(Cl)c2)c(=O)[nH]c1=O (tested in a mixture with another compound),.,.,.,.,.,
O=S(=O)(c1cccc2ccccc12)N1Cc2ccccc2-n2nncc2C1,/,.,/,/,/,
CCCCn1c(=O)c(C=Nc2cccnc2Cl)c(O)n(CCCCl)c1=O,.,.,.,.,+,
CCN1/C(=C\C=C\C2=[N+](CC)c3ccccc3C2(C)C)C(C)(C)c2ccccc21,.,/,.,26.8,.,YIC counter=29.8
CS(=O)(=O)c1ccc(C2=C(CNC(=O)c3nccs3)[C@H]3CC[C@@H](C2)N3CCOc2ccccc2)cc1,/,.,/,/,/,
CCCCNC(=O)c1c(N)n(Cc2ccc3c(c2)OCO3)c2nc3ccccc3nc12,.,.,.,32.3,.,YIC counter=3.12
c1ccc(C2NCCc3[nH]cnc32)cc1 (stereo unspecified),.,.,.,.,.,
O=C1NC(=S)NC(=O)C1=Cc1cccn1-c1ccc(O)cc1,.,.,57.3,.,.,Runt-CBFb TRFRET=90.3
O=C(NCNC(=O)NC1C(=O)NC(=O)N1CO)NC1C(=O)NC(=O)N1CO (stereo unspecified),/,122.8,/,/,/,
Nc1c(C(=O)OC2CCCCC2)c2nc3ccccc3nc2n1CC1CCCO1 (stereo unspecified),106.5,.,54.3,23.1,.,Runt-CBFb TRFRET=.;YIC counter=27.4
CCn1cc(C(=O)N2CCOCC2)c2ccccc21,.,.,.,.,.,
CN(C)c1ccc(/C=C/c2cc[n+](C)c3ccccc23)cc1,.,.,.,/,/,
N#CC1=C(N)Oc2c(c(=O)oc3ccccc23)C1c1ccncc1 (stereo unspecified),.,.,.,/,/,
CC[n+]1c(/C=C/C=C/c2ccc(N(C)C)cc2)sc2ccccc21,.,.,.,.,.,
CC(=O)N1CN2CN(C(C)=O)CC(C(=O)c3ccccc3)(C2)C1,.,.,.,20.7,.,YIC counter=.
CC[n+]1c(/C=C/N(C)c2ccccc2)sc2ccc(Cl)cc21,.,.,55.3,?,.,Runt-CBFb TRFRET=.
N#Cc1ncc(N=Cc2ccc(N(CCCl)CCCl)cc2)s1,/,.,/,/,/,
CC(C)OC(=O)c1c(N)n(CC2CCCO2)c2nc3ccccc3nc12 (stereo unspecified),92.0,.,71.8,23.6,.,YIC counter=19.9
Cc1cc(C)c2c(ccc3cccc[n+]32)c1,/,.,/,.,.,
CCC(C)C1NC(=O)C(NC(=O)C(CC(C)C)N(C)C(=O)C2CCCN2C(=O)C(C)O)C(C)OC(=O)C(Cc2ccc(OC)cc2)N(C)C(=O)C2CCCN2C(=O)C(CC(C)C)NC(=O)[C@H](C)C(=O)[C@H](C(C)C)OC(=O)CC1O (stereo partly specified),/,.,/,/,/,
COC(=O)C1=C(c2ccc(S(C)(=O)=O)cc2)C[C@@H]2CC[C@H]1N2C(=O)NC(C)C,/,.,/,.,.,
SMILES,Runt-SMMHC FRET,Vif inh,Runt-CBFb FRET,RanGTP-Imp inh,Rce1 inh,others
COC(=O)C1=C(c2ccc(OC)c(OC)c2)C[C@@H]2CC[C@H]1N2C(=O)N1CCOCC1,/,.,/,/,/,
CC(C)c1ccc(NC(=O)CCNC(=O)N2C[C@H]3C[C@@H](C2)c2cccc(=O)n2C3)cc1,/,.,/,.,/,
CCCCn1c(N)c(C(=O)OCCOC)c2nc3ccccc3nc21,106.8,.,61.8,?,.,Runt-CBFb TRFRET=.
O=C(Nc1cccc(OC(=O)N2CCOCC2)c1)N1CCOCC1,.,/,.,.,/,
CC(C)OCCCNC(=O)c1c(N)n(CC2CCCO2)c2nc3ccccc3nc12 (stereo unspecified),61.5,.,74.0,102.6,+,
CN1CC2=CC(O)CC3Oc4c(O)ccc(c4[C@]23C)C1 (stereo partly specified),/,.,/,25.5,.,YIC counter=.
C=CCn1c(O)c(C(CC)=Nc2ccc(N(CC)CC)cc2)c(=O)[nH]c1=O,.,.,.,.,+,
CCCCn1c(=O)c(C(=O)Nc2nc3ccccc3[nH]2)c(O)c2ccccc21,.,/,.,/,/,
CCCNC(=O)c1c(N)n(CC2CCCO2)c2nc3ccccc3nc12 (stereo unspecified),77.9,.,.,.,.,
Cc1cccn2c(=O)c3cc(C(=O)N4CCC5(CC4)OCCO5)n(C)c3nc12,83.3,.,.,.,.,
CC(C)CCn1c(=O)c(C(=O)NCc2ccc3c(c2)OCO3)c(O)c2ccccc21,/,.,/,.,.,
C[n+]1ccc(-c2ccccc2)c2ccccc21,/,.,/,.,+,
O=[N+]([O-])c1cccc(NP(=O)(Oc2ccccc2)Oc2ccccc2)c1,/,.,/,.,.,
C=CCN1CCc2cccc3c2[C@H]1Cc1ccc(O)c(O)c1-3,/,.,/,18.7,.,YIC counter=.
CCOc1ccc(C2C(C#N)=C(N)Oc3c2c(=O)oc2ccccc32)cc1 (stereo unspecified),.,.,.,.,+,
COCCOC(=O)c1c(N)n(Cc2ccccc2)c2nc3ccccc3nc12,107.8,.,50.7,18.6,.,Runt-CBFb TRFRET=.;YIC counter=46.5
C=CCn1c(=O)c(C=Nc2cccc([N+](=O)[O-])c2)c(O)n(CCCC)c1=O,.,.,/,.,.,
Cc1cc(C=C(C#N)C#N)ccc1N1CCCC1,.,.,.,31.1,.,YIC counter=.
C[C@]12CCC3C(CC[C@H]4C[C@@H](O)CC[C@]34C)[C@H]1CC[C@H]2O (stereo partly specified),/,.,/,/,/,
C[C@H]1CCC/C=C/[C@@H]2C[C@H](O)C[C@H]2[C@H](O)/C=C/C(=O)O1,/,.,/,/,/,
CC(=O)N1CN2CN(C(C)=O)CC(C(=O)c3ccc([N+](=O)[O-])cc3)(C2)C1,.,/,.,.,.,
CCC[N+]12CCC(CC1)C(=C(c1ccccc1)c1ccccc1)C2,.,.,52.4,.,.,Runt-CBFb TRFRET=.
CC(C)n1c(O)c(C2c3cc(Cl)ccc3Oc3[nH]c(=O)n(C(C)C)c(=O)c32)c(=O)[nH]c1=O (stereo unspecified),74.8,.,59.7,21.7,.,Runt-CBFb TRFRET=.;YIC counter=.
O=C1OC(c2ccc([N+](=O)[O-])cc2)=N/C1=C/N1CC2CC(C1)c1cccc(=O)n1C2 (stereo unspecified),.,52.4,.,.,.,
